Measurements: ChEMBL document CHEMBL1641497, “A potent and selective indole N-type calcium channel (Ca(v)2.2) blocker for the treatment of pain” (Bioorg Med Chem Lett, 2011)
Calls of active or inactive are those of the source. The rule behind the calls is not given here.

Experiments:
[1] = Plasma clearance in dog at 1 mg/kg, iv and 3 mg/kg, po; format: ADME, organism-based, Canis lupus familiaris
Procedure, shortened: (§1)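 Dog PK with 1.0 mg/kg IV and 3.0 mg/kg PO doses, based on plasma analysis. Parameters: dose-normalized AUC (μM h kg/mg), plasma clearance (mL/min/kg), T1/2 (h) and oral bioavailability (%).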

[2] = Oral bioavailability in rat at 3 mg/kg; format: ADME, organism-based; details: in vivo
Procedure, shortened: (§2)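 Rat PK with 1.0 mg/kg IV and 3.0 mg/kg PO doses, based on plasma analysis. Parameters: Cmax, dose-normalized AUC (μM h kg/mg), plasma clearance (mL/min/kg), Vdss (L/kg), T1/2 (h) and oral bioavailability (%).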

[3] = molecular target: Cav1.2 (voltage-dependent L-type calcium channel subunit alpha-1C) (Homo sapiens, UniProt Q13936); assay: Blockade of Cav1.2 channel at 10 uM by fluorescent calcium-influx assay
Procedure, shortened: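 Cav1.2 (L-type) channel block measured with a fluorescent calcium-influx FLIPR assay. Results are reported as % inhibition at 10 μM test concentration.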

[4] = molecular target: T1, Nuclear receptor subfamily 1 group I member 2 (Homo sapiens, UniProt O75469); assay: Activity at PXR by induction assay
T1 sequence (O75469 whole entry): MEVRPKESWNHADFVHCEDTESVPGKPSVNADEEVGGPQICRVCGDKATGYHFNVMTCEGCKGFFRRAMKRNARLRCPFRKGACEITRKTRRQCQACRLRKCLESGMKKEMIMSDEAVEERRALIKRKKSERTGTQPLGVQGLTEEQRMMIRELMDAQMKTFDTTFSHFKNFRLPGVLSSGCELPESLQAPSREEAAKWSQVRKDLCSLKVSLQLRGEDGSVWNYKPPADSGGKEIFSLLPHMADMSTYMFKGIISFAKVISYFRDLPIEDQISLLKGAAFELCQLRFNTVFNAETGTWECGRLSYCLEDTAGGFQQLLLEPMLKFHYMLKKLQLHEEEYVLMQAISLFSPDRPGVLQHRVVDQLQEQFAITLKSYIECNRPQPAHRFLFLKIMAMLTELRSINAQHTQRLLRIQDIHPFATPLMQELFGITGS

[5] = Metabolic stability in human liver microsomes assessed as compound remaining after 60 mins; format: ADME, Microsome; details: read-out: Stability
Procedure, shortened: (§3)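 Compounds incubated with human or rat liver microsomes for 60 min. Read-out is the percent of parent compound remaining.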

[6] = Metabolic stability in rat liver microsomes assessed as compound remaining after 60 mins; format: ADME, Microsome; details: read-out: Stability; procedure, shortened: as §3
Rattus norvegicus [7] = assay: Dose normalized AUC in rat at 1 mg/kg, iv and 3 mg/kg, po; format: ADME, organism-based; details: in vivo; procedure, shortened: as §2
[8] = Plasma clearance in rat at 1 mg/kg, iv and 3 mg/kg, po; format: ADME, organism-based; procedure, shortened: as §2
[9] = Half life in rat at 1 mg/kg, iv and 3 mg/kg, po; format: ADME, organism-based; details: in vivo; procedure, shortened: as §2
Canis familiaris [10] = assay: Dose normalized AUC in dog at 1 mg/kg, iv and 3 mg/kg, po; format: ADME, organism-based, Canis lupus familiaris; details: in vivo; procedure, shortened: as §1
[11] = Half life in dog at 1 mg/kg, iv and 3 mg/kg, po; format: ADME, organism-based, Canis lupus familiaris; details: in vivo; procedure, shortened: as §1
[12] = Oral bioavailability in dog at 3 mg/kg; format: ADME, organism-based, Canis lupus familiaris; details: in vivo
Cytochrome P450 3A4 = Cytochrome P450 3A4 (Homo sapiens, UniProt P08684); assay: Inhibition of CYP3A4; format: ADME
Cytochrome P450 2D6 = Cytochrome P450 2D6 (Homo sapiens, UniProt P10635); assay: Inhibition of CYP2D6; format: ADME
Cytochrome P450 2C9 = Cytochrome P450 2C9 (Homo sapiens, UniProt P11712); assay: Inhibition of CYP2C9; format: ADME
Rattus norvegicus [13] = assay: Antinociceptive activity in rat assessed as reversal of complete Freund's adjuvant-induced pain at 3 mg/kg, po after 1 hr; format: functional
Procedure, shortened: (§4)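 Rat CFA-induced inflammatory pain model, oral dosing. Mechanical allodynia assessed by paw pressure and expressed as % reversal. Plasma and brain drug levels measured at 3 h post-dose.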

Rattus norvegicus [14] = assay: Antinociceptive activity in rat assessed as reversal of complete Freund's adjuvant-induced pain at 3 mg/kg, po after 3 hrs; format: functional; procedure, shortened: as §4
Rattus norvegicus [15] = assay: Antinociceptive activity in rat assessed as reversal of complete Freund's adjuvant-induced pain at 3 mg/kg, po after 8 hrs; format: functional; procedure, shortened: as §4
Rattus norvegicus [16] = assay: Antinociceptive activity in rat assessed as reversal of complete Freund's adjuvant-induced pain at 10 mg/kg, po after 1 hr; format: functional; procedure, shortened: as §4
Rattus norvegicus [17] = assay: Antinociceptive activity in rat assessed as reversal of complete Freund's adjuvant-induced pain at 10 mg/kg, po after 3 hrs; format: functional; procedure, shortened: as §4
Rattus norvegicus [18] = assay: Antinociceptive activity in rat assessed as reversal of complete Freund's adjuvant-induced pain at 10 mg/kg, po after 8 hrs; format: functional; procedure, shortened: as §4
Rattus norvegicus [19] = assay: Antinociceptive activity in rat assessed as reversal of complete Freund's adjuvant-induced pain at 30 mg/kg, po after 1 hr; format: functional; procedure, shortened: as §4
Rattus norvegicus [20] = assay: Antinociceptive activity in rat assessed as reversal of complete Freund's adjuvant-induced pain at 30 mg/kg, po after 3 hrs; format: functional; procedure, shortened: as §4
Rattus norvegicus [21] = assay: Antinociceptive activity in rat assessed as reversal of complete Freund's adjuvant-induced pain at 30 mg/kg, po after 8 hrs; format: functional; procedure, shortened: as §4
Rattus norvegicus [22] = assay: Antiallodynic activity in rat spinal nerve ligation model of neuropathic pain assessed as reversal of mechanical allodynia at 10 mg/kg, po after 1 hr; format: functional
Procedure, shortened: (§5)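 Rat spinal nerve ligation neuropathic pain model, oral dosing. Read-out is % reversal of mechanical allodynia. Plasma and brain drug levels measured at 1 h. An efficacious (EC50) plasma exposure was derived.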

Rattus norvegicus [23] = assay: Antiallodynic activity in rat spinal nerve ligation model of neuropathic pain assessed as reversal of mechanical allodynia at 10 mg/kg, po after 3 hrs; format: functional; procedure, shortened: as §5
Rattus norvegicus [24] = assay: Antiallodynic activity in rat spinal nerve ligation model of neuropathic pain assessed as reversal of mechanical allodynia at 10 mg/kg, po after 8 hrs; format: functional; procedure, shortened: as §5
Rattus norvegicus [25] = assay: Antiallodynic activity in rat spinal nerve ligation model of neuropathic pain assessed as reversal of mechanical allodynia at 30 mg/kg, po after 1 hr; format: functional; procedure, shortened: as §5
Rattus norvegicus [26] = assay: Antiallodynic activity in rat spinal nerve ligation model of neuropathic pain assessed as reversal of mechanical allodynia at 30 mg/kg, po after 3 hrs; format: functional; procedure, shortened: as §5
Rattus norvegicus [27] = assay: Antiallodynic activity in rat spinal nerve ligation model of neuropathic pain assessed as reversal of mechanical allodynia at 30 mg/kg, po after 8 hrs; format: functional; procedure, shortened: as §5
[28] = Volume of distribution at steady state in rat at 1 mg/kg, iv and 3 mg/kg, po; format: ADME, organism-based; details: in vivo, read-out: Vdss; procedure, shortened: as §2
[29] = Cmax in rat at 1 mg/kg, iv and 3 mg/kg, po; format: ADME, organism-based; details: in vivo; procedure, shortened: as §2
[30] = Plasma concentration in rat at 30 mg/kg, po after 3 hrs; format: ADME, organism-based; parameters: dose 30 mg/kg, route oral; details: read-out: Activity; procedure, shortened: as §4
[31] = Drug level in rat brain at 30 mg/kg, po after 3 hrs; format: ADME, organism-based; parameters: dose 30 mg/kg, route oral; details: read-out: Activity; procedure, shortened: as §4
[32] = Plasma concentration in rat spinal nerve ligation model at 30 mg/kg, po after 1 hrs; format: ADME, organism-based; parameters: dose 30 mg/kg, route oral; details: read-out: Activity; procedure, shortened: as §5
[33] = Drug level in spinal nerve ligation model rat brain at 30 mg/kg, po after 1 hrs; format: ADME, organism-based; parameters: dose 30 mg/kg, route oral; details: read-out: Activity; procedure, shortened: as §5
Rattus norvegicus [34] = species: Rattus norvegicus; assay: Neurotoxicity in rat assessed as impairment of motor coordination at 8 uM plasma concentration by rotarod test; format: toxicity, organism-based; details: in vivo
Procedure, shortened: (§6)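 Rat Rotarod motor coordination test after IV doses of 3 and 10 mg/kg. Plasma and brain drug concentrations determined alongside coordination impairment.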

Rattus norvegicus [35] = species: Rattus norvegicus; assay: Neurotoxicity in rat assessed as impairment of motor coordination at 6 uM brain concentration by rotarod test; format: toxicity, organism-based; details: in vivo; procedure, shortened: as §6
Plasma = assay: Plasma concentration in rat at 3 mg/kg, iv; format: ADME, organism-based; parameters: dose 3 mg/kg, route intravenous; details: in vivo, read-out: Drug uptake; procedure, shortened: as §6
Brain = assay: Drug level in rat brain at 3 mg/kg, iv; format: ADME, organism-based; parameters: dose 3 mg/kg, route intravenous; details: in vivo, read-out: Drug uptake; procedure, shortened: as §6
Rattus norvegicus [36] = species: Rattus norvegicus; assay: Neurotoxicity in rat assessed as impairment of motor coordination at 1.9 uM plasma concentration by rotarod test; format: toxicity, organism-based; details: in vivo; procedure, shortened: as §6
Rattus norvegicus [37] = species: Rattus norvegicus; assay: Neurotoxicity in rat assessed as impairment of motor coordination at 1.4 uM brain concentration by rotarod test; format: toxicity, organism-based; details: in vivo; procedure, shortened: as §6
Rattus norvegicus [38] = species: Rattus norvegicus; assay: Antiallodynic activity in rat spinal nerve ligation model of neuropathic pain assessed as reversal of mechanical allodynia at 0.44 uM plasma concentration; format: functional, organism-based; procedure, shortened: as §5
Canis familiaris [39] = species: Canis familiaris; assay: Cardiotoxicity in dog assessed as reduction in mean arterial pressure at >2 uM plasma concentration; format: toxicity, organism-based, Canis lupus familiaris
Procedure, shortened: (§7)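 Barbiturate-anesthetized, ventilated dogs given rising IV doses of 1, 3 and 10 mg/kg. Mean arterial pressure and heart rate recorded against plasma drug concentration.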

Canis familiaris [40] = species: Canis familiaris; assay: Cardiotoxicity in dog assessed as reduction in heart rate at maximal plasma exposure; format: toxicity, organism-based, Canis lupus familiaris; parameters: scale not given: the % may be the effect or the level left; procedure, shortened: as §7

Cytochrome P450 2C9, sequence (P11712 whole entry): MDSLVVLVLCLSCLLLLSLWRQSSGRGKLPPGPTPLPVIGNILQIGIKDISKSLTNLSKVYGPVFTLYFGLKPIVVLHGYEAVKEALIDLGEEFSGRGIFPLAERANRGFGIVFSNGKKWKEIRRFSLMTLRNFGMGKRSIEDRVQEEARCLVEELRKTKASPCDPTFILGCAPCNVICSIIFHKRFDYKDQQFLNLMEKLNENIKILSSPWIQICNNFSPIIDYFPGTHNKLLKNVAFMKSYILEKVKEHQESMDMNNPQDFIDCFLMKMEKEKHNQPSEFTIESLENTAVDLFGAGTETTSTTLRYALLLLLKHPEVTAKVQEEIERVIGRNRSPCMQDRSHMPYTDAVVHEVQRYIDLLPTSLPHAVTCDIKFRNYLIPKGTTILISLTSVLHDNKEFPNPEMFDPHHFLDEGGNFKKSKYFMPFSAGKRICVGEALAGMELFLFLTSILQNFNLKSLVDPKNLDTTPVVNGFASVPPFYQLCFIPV
Cytochrome P450 2D6, sequence (P10635 whole entry): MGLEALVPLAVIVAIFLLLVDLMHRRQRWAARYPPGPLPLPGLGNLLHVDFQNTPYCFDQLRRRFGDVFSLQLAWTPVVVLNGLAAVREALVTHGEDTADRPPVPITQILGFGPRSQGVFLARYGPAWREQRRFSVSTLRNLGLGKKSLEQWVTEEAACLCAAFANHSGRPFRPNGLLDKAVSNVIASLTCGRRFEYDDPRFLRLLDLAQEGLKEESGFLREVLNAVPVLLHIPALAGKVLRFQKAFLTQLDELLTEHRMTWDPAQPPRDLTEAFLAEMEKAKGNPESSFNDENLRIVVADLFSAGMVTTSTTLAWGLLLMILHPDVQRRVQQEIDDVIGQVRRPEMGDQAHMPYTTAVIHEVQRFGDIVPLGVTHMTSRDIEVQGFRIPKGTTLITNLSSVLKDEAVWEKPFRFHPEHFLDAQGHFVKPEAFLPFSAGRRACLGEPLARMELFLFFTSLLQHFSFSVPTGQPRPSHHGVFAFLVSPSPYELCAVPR
Cytochrome P450 3A4, sequence (P08684 whole entry): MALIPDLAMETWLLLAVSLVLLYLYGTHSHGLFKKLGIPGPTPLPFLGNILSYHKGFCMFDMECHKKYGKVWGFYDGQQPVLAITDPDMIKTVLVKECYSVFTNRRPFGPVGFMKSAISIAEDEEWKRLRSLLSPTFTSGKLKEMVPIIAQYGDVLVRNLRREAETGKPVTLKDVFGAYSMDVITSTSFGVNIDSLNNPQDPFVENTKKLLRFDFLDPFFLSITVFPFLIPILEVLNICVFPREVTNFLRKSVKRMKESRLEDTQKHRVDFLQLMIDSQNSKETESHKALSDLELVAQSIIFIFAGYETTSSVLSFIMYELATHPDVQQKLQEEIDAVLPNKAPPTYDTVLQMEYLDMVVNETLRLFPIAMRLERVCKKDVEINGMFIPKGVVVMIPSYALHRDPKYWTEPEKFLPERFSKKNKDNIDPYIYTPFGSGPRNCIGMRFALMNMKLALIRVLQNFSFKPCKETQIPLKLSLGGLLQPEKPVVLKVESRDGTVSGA
Cav1.2 (voltage-dependent L-type calcium channel subunit alpha-1C), sequence (Q13936 whole entry): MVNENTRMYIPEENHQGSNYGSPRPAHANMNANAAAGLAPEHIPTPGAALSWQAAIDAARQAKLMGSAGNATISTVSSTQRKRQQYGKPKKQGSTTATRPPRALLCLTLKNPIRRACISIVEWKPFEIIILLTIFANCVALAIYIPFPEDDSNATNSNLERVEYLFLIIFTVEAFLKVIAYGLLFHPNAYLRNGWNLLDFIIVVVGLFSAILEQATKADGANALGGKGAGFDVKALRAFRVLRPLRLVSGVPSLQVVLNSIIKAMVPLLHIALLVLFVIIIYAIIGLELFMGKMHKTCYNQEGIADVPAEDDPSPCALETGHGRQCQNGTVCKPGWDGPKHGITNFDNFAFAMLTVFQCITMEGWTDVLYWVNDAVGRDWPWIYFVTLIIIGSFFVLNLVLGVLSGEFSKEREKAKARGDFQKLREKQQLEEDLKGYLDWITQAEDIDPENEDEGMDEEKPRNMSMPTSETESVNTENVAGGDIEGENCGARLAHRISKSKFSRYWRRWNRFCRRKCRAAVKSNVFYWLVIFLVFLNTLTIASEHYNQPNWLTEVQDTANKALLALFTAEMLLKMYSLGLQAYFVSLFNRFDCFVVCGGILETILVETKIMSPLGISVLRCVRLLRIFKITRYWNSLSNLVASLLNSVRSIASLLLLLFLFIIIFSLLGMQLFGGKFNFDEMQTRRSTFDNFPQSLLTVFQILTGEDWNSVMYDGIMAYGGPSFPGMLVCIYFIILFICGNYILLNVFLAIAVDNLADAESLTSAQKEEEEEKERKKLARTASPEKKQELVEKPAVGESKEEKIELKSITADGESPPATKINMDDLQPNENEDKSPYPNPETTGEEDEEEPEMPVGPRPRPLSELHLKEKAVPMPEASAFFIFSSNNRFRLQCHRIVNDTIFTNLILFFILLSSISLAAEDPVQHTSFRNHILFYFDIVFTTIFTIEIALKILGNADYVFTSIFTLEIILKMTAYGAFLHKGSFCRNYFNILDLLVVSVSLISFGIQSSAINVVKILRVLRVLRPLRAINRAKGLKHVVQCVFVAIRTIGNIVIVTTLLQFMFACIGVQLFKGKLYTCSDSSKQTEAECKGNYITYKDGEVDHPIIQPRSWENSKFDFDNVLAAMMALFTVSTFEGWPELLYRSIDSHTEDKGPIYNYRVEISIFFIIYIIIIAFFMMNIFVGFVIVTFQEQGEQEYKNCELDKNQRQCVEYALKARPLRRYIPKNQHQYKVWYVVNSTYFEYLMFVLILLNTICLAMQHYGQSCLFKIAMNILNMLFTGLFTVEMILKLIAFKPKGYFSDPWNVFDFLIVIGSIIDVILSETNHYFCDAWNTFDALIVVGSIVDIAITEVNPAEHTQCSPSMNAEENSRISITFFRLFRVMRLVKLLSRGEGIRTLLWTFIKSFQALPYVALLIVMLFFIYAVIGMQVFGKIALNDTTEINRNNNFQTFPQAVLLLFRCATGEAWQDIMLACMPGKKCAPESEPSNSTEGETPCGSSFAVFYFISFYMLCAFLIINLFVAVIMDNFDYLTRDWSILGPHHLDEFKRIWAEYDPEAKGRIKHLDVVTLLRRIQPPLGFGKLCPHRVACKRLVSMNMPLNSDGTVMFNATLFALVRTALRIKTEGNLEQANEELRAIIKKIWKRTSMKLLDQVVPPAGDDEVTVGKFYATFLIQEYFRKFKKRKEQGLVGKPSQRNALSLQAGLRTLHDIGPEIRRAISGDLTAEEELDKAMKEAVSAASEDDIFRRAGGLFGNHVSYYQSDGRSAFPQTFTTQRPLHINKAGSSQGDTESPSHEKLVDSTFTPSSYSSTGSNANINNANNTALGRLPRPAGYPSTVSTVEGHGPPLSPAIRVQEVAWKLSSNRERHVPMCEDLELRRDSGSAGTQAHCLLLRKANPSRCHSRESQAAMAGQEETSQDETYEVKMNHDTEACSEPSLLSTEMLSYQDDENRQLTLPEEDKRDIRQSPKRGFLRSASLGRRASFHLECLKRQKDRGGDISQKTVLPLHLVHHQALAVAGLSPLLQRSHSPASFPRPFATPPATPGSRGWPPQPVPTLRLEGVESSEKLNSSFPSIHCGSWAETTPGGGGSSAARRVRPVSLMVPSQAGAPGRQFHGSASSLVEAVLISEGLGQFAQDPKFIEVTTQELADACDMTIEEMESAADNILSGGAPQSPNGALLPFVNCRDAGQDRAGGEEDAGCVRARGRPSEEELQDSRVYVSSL

Which results are given for `CC(C)(C)NC(=O)Cn1c(-c2ccc(OC(F)(F)F)cc2)cc2cc(C(C)(C)C(=O)NC(C)(C)C)ccc21`?
clearance [1]: 5.6 mL/min/kg; bioavailability [2]: 68%; inhibition at 10 µM [3]: 85%; EC50 [4]: > 30 µM; remaining at 1 h [5]: 20%; remaining at 1 h [6]: 20%; AUC (Rattus norvegicus [7]): 0.34 µM·kg·h/mg; clearance [8]: 64 mL/min/kg; half-life [9]: 1.4 h; AUC (Canis familiaris [10]): 1.02 µM·kg·h/mg; half-life [11]: 4.6 h; bioavailability [12]: 18%; IC50 (Cytochrome P450 3A4): > 10 µM; IC50 (Cytochrome P450 2D6): > 10 µM; IC50 (Cytochrome P450 2C9): > 10 µM; Activity (Rattus norvegicus [13]): 36%; Activity (Rattus norvegicus [14]): 37%; Activity (Rattus norvegicus [15]): 17%; Activity (Rattus norvegicus [16]): 57%; Activity (Rattus norvegicus [17]): 52%; Activity (Rattus norvegicus [18]): 22%; Activity (Rattus norvegicus [19]): 66%; Activity (Rattus norvegicus [20]): 68%; Activity (Rattus norvegicus [21]): 32%; Activity (Rattus norvegicus [22]): 45%; Activity (Rattus norvegicus [23]): 47%; Activity (Rattus norvegicus [24]): 14%; Activity (Rattus norvegicus [25]): 68%; Activity (Rattus norvegicus [26]): 50%; Activity (Rattus norvegicus [27]): 27%; Vd [28]: 5.1 L/kg; Cmax [29]: 290 nM; concentration at 3 h [30]: 750 nM; concentration at 3 h [31]: 170 nM; concentration at 1 h [32]: 410 nM; concentration at 1 h [33]: 260 nM; Activity (Rattus norvegicus [34]): Toxic; Activity (Rattus norvegicus [35]): Toxic; concentration (Plasma): 1900 nM; concentration (Brain): 1400 nM; Activity (Rattus norvegicus [36]): Non-toxic; Activity (Rattus norvegicus [37]): Non-toxic; Activity (Rattus norvegicus [38]): Active; Activity (Canis familiaris [39]): Toxic; Activity (Canis familiaris [40]): 32%
